Measured values as given in publication PMC2212458 (The Journal of Experimental Medicine, 1998).

What was measured:
[1] = tested on: gp100-reactive T cells with EL-4 thymoma cells; test: Recognition of peptide-pulsed EL-4 at limiting concentrations, IFN-γ ELISA; format: cell-based; conditions: human versus mouse epitope
[2] = target: H-2D^b (Mus musculus, UniProt P01899); test: MHC class I stabilization assay on RMA/S cells; format: binding
Method in brief: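 RMA/S cells (TAP-deficient, H-2b) preincubated 24 h at room temperature, then pulsed with peptides across a concentration range, with control peptides, at room temperature (25°C). Next, 4 h at 37°C to allow turnover of empty class I. Stained with FITC anti-H-2Db mAb KH95 for 1 h at 4°C and analysed by flow cytometry. Expressed as percentage of maximal stabilization at 100 μM.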

H-2D^b, sequence (P01899 whole entry, looked up): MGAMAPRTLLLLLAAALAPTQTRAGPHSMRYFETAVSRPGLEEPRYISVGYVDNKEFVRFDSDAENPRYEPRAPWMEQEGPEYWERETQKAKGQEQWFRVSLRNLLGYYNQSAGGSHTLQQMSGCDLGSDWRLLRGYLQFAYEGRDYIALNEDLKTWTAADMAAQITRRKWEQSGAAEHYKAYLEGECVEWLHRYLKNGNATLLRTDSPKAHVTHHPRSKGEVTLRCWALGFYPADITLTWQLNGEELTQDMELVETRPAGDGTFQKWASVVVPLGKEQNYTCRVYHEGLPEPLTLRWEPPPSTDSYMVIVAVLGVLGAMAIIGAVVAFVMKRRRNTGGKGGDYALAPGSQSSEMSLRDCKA

For KVPRNQDWL [hgp100_25–33], the “increase in ability to trigger interferon γ release by T cells” value [1] was 3 log, the “affinity for H-2D^b” value ([2]; compared with mgp100_25–33, Fig. 6) was “dramatically increased affinity” and the “increase in ability to stabilize “empty” D^b on RMA-S cells” value ([2]; human versus mouse epitope) was 2 log.
